Results taken from ChEMBL document CHEMBL2346655, “Synthesis and in vitro biological evaluation of 2,6,9-trisubstituted purines targeting multiple cyclin-dependent kinases” (Eur J Med Chem, 2013).
Activity calls are given as the source filed them. No cut-off for these calls is given here.

Columns and labels:
MCF7 = assay: Cytotoxicity against human MCF7 cells assessed as reduction in number of viable cells after 72 hrs by fluorescence assay; type: functional, cell-based; conditions: MCF7, 72 h
Outline: (§1)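 Three-fold compound dilutions tested in triplicate on cultured cells for 72 h. Viable cells detected by adding Calcein AM and reading fluorescence at 485/538 nm (ex/em).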

K562 [1] = assay: Induction of apoptosis in human K562 cells assessed as PARP cleavage up to 5 uM after 24 hrs by immunoblotting analysis; type: functional, cell-based
Outline: (§2)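 Cells were treated for 24 h, harvested directly into Laemmli sample buffer, and run on SDS-PAGE. Proteins were blotted to nitrocellulose, blocked, probed overnight with primary antibodies, then with peroxidase-linked secondaries. Bands were detected by ECL with a CCD camera. PCNA and tubulin served as loading references.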

[2] = target: T1, CDK9/cyclin T1 (Homo sapiens) (UniProt O60563+P50750); assay: Inhibition of CDK9/CyclinT1 in human HCT116 cells assessed as increase in p21 expression at 1 to 5 uM after 24 hrs by immunoblotting analysis; type: cell-based; conditions: HCT-116
Outline: (§3)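 Immunoblot: cells lysed by harvesting in Laemmli sample buffer, proteins run on SDS-PAGE, electroblotted to nitrocellulose, blocked, primary antibodies overnight, peroxidase-conjugated secondaries, ECL detection by CCD camera. Antibodies included anti-phospho RNA polymerase II (S2), anti-RNA polymerase II (ARNA-3), anti-p53 (DO-1), anti-p21waf1 (118), anti-PCNA.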

K562 [3] = assay: Cell cycle arrest in human K562 cells assessed as accumulation at subG1 phase at 0.2 uM after 24 hrs by propidium iodide staining-based flow cytometric analysis (reference value: 2.4%); type: functional
Outline: (§4)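 Sub-confluent cells treated at several concentrations for 24 h, then pulsed with 10 μM BrdU for 30 min at 37 °C before harvest. Cells were PBS-washed, fixed in 70% ethanol, denatured in 2 M HCl and neutralized. Stained with fluorescein anti-BrdU and propidium iodide; DNA content read by flow cytometry with 488 nm excitation.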

[4] = target: T2, Cyclin-dependent kinase 7/ cyclin H (Homo sapiens) (UniProt P51946+P50613); assay: Inhibition of CDK7/CyclinH/MAT1-mediated phosphorylation of RNA polymerase 2 at Ser2 in human K562 cells up to 25 uM after 24 hrs by immunoblotting analysis; type: cell-based
Outline: (§5)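 Treated cells were lysed in Laemmli buffer and separated by SDS-PAGE, then transferred to nitrocellulose. Blots were probed overnight with phospho-RNA polymerase II (S2) and total RNA polymerase II (clone ARNA-3) antibodies, followed by peroxidase secondaries. Signal was developed by ECL on a CCD camera.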

HCT-116 [5] = assay: Cell cycle arrest in human HCT116 cells assessed as accumulation at G1 phase at 5 uM after 24 hrs by propidium iodide staining-based flow cytometric analysis (reference value: 48.8%); type: functional; outline: as §4
K562 [6] = assay: Induction of apoptosis in human K562 cells assessed as caspase-3/7 activation by fluorescence assay; type: functional, cell-based
Outline: (§6)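 After 24 h treatment, cells were lysed on ice for 20 min in pH 7.4 HEPES/KCl/EDTA/EGTA/0.2% CHAPS buffer with protease inhibitors and cleared at 10,000 × g for 30 min at 4 °C. Protein was equalized, then incubated for 1 h with 100 μM Ac-DEVD-AMC in PIPES buffer pH 7.3 containing DTT. Fluorescence was read at 355/460 nm; 100 μM Ac-DEVD-CHO served as the negative control.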

K562 [7] = assay: Cell cycle arrest in human K562 cells assessed as accumulation at S phase at 1 uM after 24 hrs by propidium iodide staining-based flow cytometric analysis (reference value: 38.8%); type: functional; outline: as §4
HCT-116 [8] = assay: Cell cycle arrest in human HCT116 cells assessed as accumulation at G1 phase at 0.2 uM after 24 hrs by propidium iodide staining-based flow cytometric analysis (reference value: 48.8%); type: functional; outline: as §4
K562 [9] = assay: Cell cycle arrest in human K562 cells assessed as accumulation at S phase after 24 hrs by BrdU incorporation assay; type: functional, cell-based
Outline: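 Sub-confluent cells were exposed to compound for 24 h, then pulse-labeled with 10 μM BrdU for 30 min at 37 °C. After ethanol (70%) fixation and 2 M HCl denaturation, cells were stained with fluorescein anti-BrdU antibody plus propidium iodide. The BrdU-positive S-phase fraction was quantified by flow cytometry (488 nm laser).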

K562 [10] = assay: Cell cycle arrest in human K562 cells assessed as accumulation at G1 phase at 5 uM after 24 hrs by propidium iodide staining-based flow cytometric analysis (reference value: 47.3%); type: functional; outline: as §4
K562 [11] = assay: Cell cycle arrest in human K562 cells assessed as accumulation at S phase at 5 uM after 24 hrs by propidium iodide staining-based flow cytometric analysis (reference value: 38.8%); type: functional; outline: as §4
HOS = assay: Cytotoxicity against human HOS cells assessed as reduction in number of viable cells after 72 hrs by fluorescence assay; type: functional, cell-based; outline: as §1
HCT-116 [12] = assay: Induction of apoptosis in human HCT116 cells assessed as caspase-3/7 activation up to 25 uM by fluorescence assay; type: functional, cell-based; outline: as §6
K562 [13] = assay: Cell cycle arrest in human K562 cells assessed as accumulation at S phase at 0.2 uM after 24 hrs by propidium iodide staining-based flow cytometric analysis (reference value: 38.8%); type: functional; outline: as §4
K562 [14] = assay: Induction of apoptosis in human K562 cells assessed as caspase-3 activation up to 5 uM after 24 hrs by immunoblotting analysis; type: functional, cell-based; outline: as §2
[15] = target: T2, Cyclin-dependent kinase 7/ cyclin H (Homo sapiens); assay: Inhibition of CDK7/CyclinH/MAT1-mediated phosphorylation of RNA polymerase 2 at Ser2 in human HCT116 cells up to 25 uM after 24 hrs by immunoblotting analysis; type: cell-based; conditions: HCT-116; outline: as §5
HCT-116 [16] = assay: Ratio of roscovitine IC50 to compound IC50 for human HCT116 cells; type: functional
Outline: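 Cytotoxicity IC50s underlying the ratio: cells treated in triplicate with three-fold compound dilutions for 72 h, then Calcein AM added and live-cell fluorescence read at 485/538 nm (ex/em).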

K562 [17] = assay: Cell cycle arrest in human K562 cells assessed as accumulation at G1 phase at 1 uM after 24 hrs by propidium iodide staining-based flow cytometric analysis (reference value: 47.3%); type: functional; outline: as §4
K562 [18] = assay: Cell cycle arrest in human K562 cells assessed as accumulation at subG1 phase at 1 uM after 24 hrs by propidium iodide staining-based flow cytometric analysis (reference value: 2.4%); type: functional; outline: as §4
CCRF-CEM = assay: Cytotoxicity against human CEM cells assessed as reduction in number of viable cells after 72 hrs by fluorescence assay; type: functional, cell-based; outline: as §1
HCT-116 [19] = assay: Induction of apoptosis in human HCT116 cells assessed as decrease in MCL1 level after 24 hrs by immunoblotting analysis; type: functional, cell-based; outline: as §2
K562 [20] = assay: Cell cycle arrest in human K562 cells assessed as accumulation at G2/M phase at 5 uM after 24 hrs by propidium iodide staining-based flow cytometric analysis (reference value: 13.8%); type: functional; outline: as §4
HCT-116 [21] = assay: Cell cycle arrest in human HCT116 cells assessed as accumulation at subG1 phase at 1 uM after 24 hrs by propidium iodide staining-based flow cytometric analysis (reference value: 1.4%); type: functional; outline: as §4
[22] = target: T1, CDK9/cyclin T1 (Homo sapiens); assay: Inhibition of CDK9/CyclinT1-mediated phosphorylation of RNA polymerase 2 at Ser2 in human HCT116 cells up to 25 uM after 24 hrs by immunoblotting analysis; type: cell-based; conditions: HCT-116; outline: as §3
HCT-116 [23] = assay: Induction of apoptosis in human HCT116 cells assessed as caspase-3 activation up to 5 uM after 24 hrs by immunoblotting analysis; type: functional, cell-based; outline: as §2

- inhibition [2]: Active
- inhibition [4]: Active
- inhibition [15]: Active
- inhibition [22]: Active
SMILES: CC[C@@H](Nc1nc(NCc2cc(Cl)ccc2O)c2ncn(C(C)C)c2n1)C(C)O (mixture of isomers)
- IC50 (MCF7): 2600 nM
- Activity (K562 [1]): Active
- Activity (K562 [3]): 2.8%
- Activity (HCT-116 [5]): 29.5%
- Activity (K562 [6]): Dose-dependent effect
- Activity (K562 [7]): 39.8%
- Activity (HCT-116 [8]): 45.6%
- Activity (K562 [9]): Dose-dependent effect
- Activity (K562 [10]): 40.7%
- Activity (K562 [11]): 27.8%
- IC50 (HOS): 2700 nM
- Activity (HCT-116 [12]): Active
- Activity (K562 [13]): 38.5%
- Activity (K562 [14]): inactive
- Ratio IC50 (HCT-116 [16]): >9
- Activity (K562 [17]): 31.5%
- Activity (K562 [18]): 3.3%
- IC50 (CCRF-CEM): 1600 nM
- Activity (HCT-116 [19]): Dose-dependent effect
- Activity (K562 [20]): 31.5%
- Activity (HCT-116 [21]): 3.3%
- Activity (HCT-116 [23]): inactive
